According to ChEMBL document CHEMBL1123263, “Alkylglycidic acids: potential new hypoglycemic agents” (J Med Chem, 1986):
Active and inactive are the calls of the source. The calls are words filed in the database; no cut-off is given here.

Assays:
Rattus norvegicus [1] = organism: Rattus norvegicus; assay: In vitro inhibition of palmitate oxidation; type: functional
Method in brief: (§1)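 In vitro assay in rat hemidiaphragm muscle, using [1-¹⁴C]palmitic acid as the labeled substrate. Read-out was inhibition of oxidation of the labeled palmitate.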

Rattus norvegicus [2] = organism: Rattus norvegicus; assay: Compound was tested in vitro for inhibition of palmitate oxidation; type: functional; settings: for minimal effective concentration: Rattus norvegicus, read-out: MEC; method in brief: as §1
Rattus norvegicus [3] = assay: Maximum lowering of blood glucose when 100 mg/kg of the drug administered orally was reported by rat glucose tolerance test; type: functional; settings: route oral
Rattus norvegicus [4] = assay: Minimum effective concentration by rat glucose tolerance test (po); type: functional; settings: read-out: MED
Rattus norvegicus [5] = assay: Maximum lowering of blood glucose when 60 mg/kg of the drug administered orally was reported by rat glucose tolerance test; type: functional; settings: route oral
Rattus norvegicus [6] = assay: Minimum effective concentration by rat glucose tolerance test (po); Inactive; type: functional, organism-based
Rattus norvegicus [7] = organism: Rattus norvegicus; assay: Compound was tested in vitro for inhibition of palmitate oxidation; Inactive; type: functional; method in brief: as §1
Rattus norvegicus [8] = organism: Rattus norvegicus; assay: In vitro inhibition of palmitate oxidation; Inactive; type: functional; method in brief: as §1
Rattus norvegicus [9] = assay: Maximum lowering of blood glucose when 100 mg/kg of the drug administered orally was reported by rat glucose tolerance test; Inactive; type: functional, organism-based; design: dose 100 mg/kg
Rattus norvegicus [10] = assay: Maximum lowering of blood glucose when 75 mg/kg of the drug administered orally was reported by rat glucose tolerance test; type: functional; settings: route oral
Rattus norvegicus [11] = assay: Maximum lowering of blood glucose when 25 mg/kg of the drug administered orally was reported by rat glucose tolerance test; type: functional; settings: route oral
Rattus norvegicus [12] = assay: Maximum lowering of blood glucose when 50 mg/kg of the drug administered orally was reported by rat glucose tolerance test; type: functional; settings: route oral

SMILES	IC50 (Rattus norvegicus [1]; Rattus norvegicus)	IC50 (Rattus norvegicus [8])	minimal effective concentration (Rattus norvegicus [2])	Max lowering (Rattus norvegicus [3])	minimal effective dose (Rattus norvegicus [4])	MEC (Rattus norvegicus [7])	also measured
CCCCCCCCCCCCCCC1(C(=O)OCCCC)CO1 (configuration not stated)	47 µM	–	10 µM	40%	1.5 mg/kg	–	–
CCCCCCC1(C(=O)OC)CO1 (configuration not stated)	102 µM	–	20 µM	30%	10 mg/kg	–	–
CCCCCCCCCCCCCCC1(C(=O)[O-])CO1.[Na+] (configuration not stated)	–	–	–	–	2.5 mg/kg	–	IC50 (Rattus norvegicus [1]): 1 µM; MEC (Rattus norvegicus [2]): 0.2 µM; Max lowering (Rattus norvegicus [5]): 38%
CCCCCCCCCCCCCCC1(C(=O)OC)CO1 (configuration not stated) [METHYL PALMOXIRATE]	2 µM	–	0.1 µM	–	4 mg/kg	–	Max lowering (Rattus norvegicus [10]): 45%
CCCCCCCCCCCCCCCCCCC1(C(=O)OC)CO1 (configuration not stated)	–	–	–	25%	10 mg/kg	inactive	–
CCCCCCCCCCCCCCC1(C(N)=O)CO1 (configuration not stated)	–	Not Active	–	44%	10 mg/kg	inactive	–
CCCCCCCCCCCCCCCCC1(C(=O)OC)CO1 (configuration not stated)	100 µM	–	10 µM	16%	25 mg/kg	–	–
CCCCCCCCCCCCCCC1(CC(C(=O)OC)C(=O)OC)CO1 (configuration not stated)	–	Not Active	–	–	–	inactive	MED (Rattus norvegicus [6]): inactive; Max lowering (Rattus norvegicus [9]): inactive
CCCCCCCCCCCCCC1(C(=O)OC)CO1 (configuration not stated)	13 µM	–	1 µM	37%	5 mg/kg	–	–
CCCCCCCCCCCCCCC1(C(=O)O)CO1 (configuration not stated) [PALMOXIRATE]	–	–	0.1 µM	53%	5 mg/kg	–	–
COC(=O)C1(CCCCCCCCCCc2ccccc2)CO1 (configuration not stated)	–	–	–	–	10 mg/kg	–	Max lowering (Rattus norvegicus [11]): 36%
CCCCCCCCCCCCCCC1(C(=O)OCC(O)CO)CO1 (configuration not stated)	16 µM	–	10 µM	–	5 mg/kg	–	Max lowering (Rattus norvegicus [11]): 31%
CCCCCCCCCCCCCCC1(CO)CO1 (configuration not stated)	–	Not Active	–	–	–	inactive	MED (Rattus norvegicus [6]): inactive; Max lowering (Rattus norvegicus [9]): inactive

Now from value to molecule, other results behind:

IC50 (Rattus norvegicus [1]; Rattus norvegicus)	IC50 (Rattus norvegicus [8])	SMILES	minimal effective concentration (Rattus norvegicus [2])	Max lowering (Rattus norvegicus [3])	minimal effective dose (Rattus norvegicus [4])	MEC (Rattus norvegicus [7])	also measured
15 µM	–	CCCCCCCCCCCCC1(C(=O)OC)CO1 (configuration not stated)	1 µM	32%	5 mg/kg	–	–
–	Not Active	CCCCCCCCCCC1(C(=O)OCC)OC1(C)C (configuration not stated)	–	–	–	inactive	MED (Rattus norvegicus [6]): inactive; Max lowering (Rattus norvegicus [9]): inactive
–	Not Active	CCCCCCCCCCCCCCC1(C(=O)OC)OC1(C)C (configuration not stated)	–	–	–	inactive	MED (Rattus norvegicus [6]): inactive; Max lowering (Rattus norvegicus [9]): inactive
–	Not Active	COC(=O)C1(C)CO1 (configuration not stated)	–	–	–	inactive	MED (Rattus norvegicus [6]): inactive; Max lowering (Rattus norvegicus [9]): inactive
–	Not Active	CCCCCCCCCCCCCCC1(C(=O)NCCO)CO1 (configuration not stated)	–	33%	100 mg/kg	inactive	–
7 µM	–	CCCCCCCCCCCC1(C(=O)OC)CO1 (configuration not stated)	2.5 µM	38%	10 mg/kg	–	–
–	Not Active	CCCCCCCCCCCCCCC1(CCC(=O)OC)CO1 (configuration not stated)	–	–	–	inactive	MED (Rattus norvegicus [6]): inactive; Max lowering (Rattus norvegicus [9]): inactive
–	Not Active	CCCCCCCCCCCCCCC1(C(=O)N(C)C)CO1 (configuration not stated)	–	19%	25 mg/kg	inactive	–
5 µM	–	CCCCCCCCCCC1(C(=O)OC)CO1 (configuration not stated)	0.5 µM	–	10 mg/kg	–	Max lowering (Rattus norvegicus [12]): 32%
–	Not Active	CCCCCCCCCCCCCCC1(C(=O)OC)OC1C (configuration not stated)	–	–	–	inactive	MED (Rattus norvegicus [6]): inactive; Max lowering (Rattus norvegicus [9]): inactive
–	Not Active	CCCCCCCCCCCCCCCCCCCCCCC1(C(=O)OC)CO1 (configuration not stated)	–	17%	10 mg/kg	inactive	–
